From ChEMBL document CHEMBL1155941, “Solid-phase synthesis and biological evaluation of a parallel library of 2,3-dihydro-1,5-benzothiazepines” (Bioorg Med Chem, 2008)

Columns and labels:
[1] = test system: Agrobacterium tumefaciens; test: Inhibition of Agrobacterium tumefaciens-induced tumor growth in potato tuber disk after 21 days; assay type: functional, organism-based
Method in brief: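 Potato disk bioassay: red-skinned potatoes surface-sterilized in 0.1% HgCl₂. Disks were inoculated with a 48-h culture of A. tumefaciens AT-10 containing test sample at 10, 100 or 1000 ppm. Tumors were counted under a dissecting microscope, with tests run in replicate. Percent inhibition came from the average tumor count per sample versus control; IC₅₀ was calculated by a literature procedure.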

[2] = biological target: Cholinesterase (Homo sapiens, UniProt P06276); test: Inhibition of BchE
Method in brief: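 Ellman-type assay: enzyme, DTNB and test compound (dissolved in EtOH) were mixed in sodium phosphate buffer pH 8.0 and incubated 15 min at 25 °C. Reactions were run in triplicate. % inhibition = (E–S)/E × 100, where E is enzyme activity without compound. IC50 was derived from inhibition across increasing compound concentrations.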

[3] = biological target: Acetylcholinesterase (Homo sapiens, UniProt P22303); test: Inhibition of AchE
[4] = test system: Agrobacterium tumefaciens; test: Inhibition of Agrobacterium tumefaciens-induced tumor growth in potato tuber disk at 10 ppm after 21 days
[5] = test system: Agrobacterium tumefaciens; test: Inhibition of Agrobacterium tumefaciens-induced tumor growth in potato tuber disk at 1000 ppm after 21 days
[6] = test system: Agrobacterium tumefaciens; test: Inhibition of Agrobacterium tumefaciens-induced tumor growth in potato tuber disk at 100 ppm after 21 days
[7] = test system: Salmonella enterica subsp. enterica; test: Antimicrobial activity against Salmonella setubal ATCC 19196 assessed as inhibition zone diameter after 24 hrs by agar well diffusion method; assay type: functional, Salmonella enterica subsp. enterica serovar Setubal
Method in brief: (§1)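 Agar well diffusion: broth culture of about 10⁶ CFU/ml mixed into nutrient agar at 45 °C and poured into plates. 8-mm wells received test sample at 1 mg/ml in DMSO. DMSO was the negative control and roxithromycin (1 mg/ml) the positive control. Triplicate plates were incubated 37 °C, 24 h. Complete-inhibition zone diameter (mm) was measured, with growth inhibition referenced to roxithromycin.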

[8] = test system: Klebsiella aerogenes; test: Antimicrobial activity against Enterobacter aerogenes ATCC 13048 assessed as inhibition zone diameter after 24 hrs by agar well diffusion method; assay type: functional; method in brief: as §1
[9] = test system: Micrococcus luteus; test: Antimicrobial activity against Micrococcus luteus assessed as inhibition zone diameter after 24 hrs by agar well diffusion method; assay type: functional; method in brief: as §1
[10] = test system: Bordetella bronchiseptica; test: Antimicrobial activity against Bordetella bronchiseptica ATCC 4617 assessed as inhibition zone diameter after 24 hrs by agar well diffusion method; assay type: functional; method in brief: as §1
[11] = test system: Escherichia coli; test: Antimicrobial activity against Escherichia coli ATCC 1522 assessed as inhibition zone diameter after 24 hrs by agar well diffusion method; assay type: functional; method in brief: as §1

Chain of Cholinesterase (P06276 whole entry): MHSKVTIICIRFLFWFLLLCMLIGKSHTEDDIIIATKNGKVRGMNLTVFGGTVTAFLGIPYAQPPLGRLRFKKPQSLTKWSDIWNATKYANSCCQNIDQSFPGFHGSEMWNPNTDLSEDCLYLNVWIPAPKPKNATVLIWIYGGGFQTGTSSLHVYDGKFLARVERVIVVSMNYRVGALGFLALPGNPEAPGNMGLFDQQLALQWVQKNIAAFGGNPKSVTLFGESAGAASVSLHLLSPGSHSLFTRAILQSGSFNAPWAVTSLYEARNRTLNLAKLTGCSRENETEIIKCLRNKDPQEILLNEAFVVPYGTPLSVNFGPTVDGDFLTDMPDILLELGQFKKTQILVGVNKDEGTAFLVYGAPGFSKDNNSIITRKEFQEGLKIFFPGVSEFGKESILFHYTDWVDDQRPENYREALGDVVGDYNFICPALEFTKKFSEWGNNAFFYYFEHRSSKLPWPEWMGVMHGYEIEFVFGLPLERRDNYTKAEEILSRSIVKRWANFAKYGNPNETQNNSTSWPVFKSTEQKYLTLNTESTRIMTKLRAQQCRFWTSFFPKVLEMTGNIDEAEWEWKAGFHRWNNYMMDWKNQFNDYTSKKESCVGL
Chain of Acetylcholinesterase (P22303 whole entry): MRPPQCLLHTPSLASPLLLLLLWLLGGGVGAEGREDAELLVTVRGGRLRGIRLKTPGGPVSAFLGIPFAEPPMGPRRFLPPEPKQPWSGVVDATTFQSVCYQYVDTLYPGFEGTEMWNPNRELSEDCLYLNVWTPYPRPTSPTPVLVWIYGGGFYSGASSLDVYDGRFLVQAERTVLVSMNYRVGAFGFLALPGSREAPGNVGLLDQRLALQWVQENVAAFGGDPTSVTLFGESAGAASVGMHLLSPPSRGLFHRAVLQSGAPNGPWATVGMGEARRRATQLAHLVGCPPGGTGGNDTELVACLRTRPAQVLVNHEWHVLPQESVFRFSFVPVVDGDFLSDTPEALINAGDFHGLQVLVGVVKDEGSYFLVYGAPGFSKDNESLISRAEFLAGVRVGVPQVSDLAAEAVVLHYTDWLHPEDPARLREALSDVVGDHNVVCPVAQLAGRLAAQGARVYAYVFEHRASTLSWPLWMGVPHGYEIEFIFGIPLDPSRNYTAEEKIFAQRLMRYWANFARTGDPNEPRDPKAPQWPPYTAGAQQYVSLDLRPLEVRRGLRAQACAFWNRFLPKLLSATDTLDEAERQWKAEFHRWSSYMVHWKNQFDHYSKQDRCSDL

SMILES | IC50 [1] [ppm] | IC50 [2] [µM] | IC50 [3] [µM] | inhibition (INH) [4] [%] | inhibition (INH) [5] [%] | inhibition (INH) [6] [%] | inhibition zone (IZ) [7] [mm] | inhibition zone (IZ) [8] [mm] | inhibition zone (IZ) [9] [mm] | inhibition zone (IZ) [10] [mm] | inhibition zone (IZ) [11] [mm]
COc1ccccc1/C=C/C(=O)c1cccc(O)c1 | 3.1 | – | – | – | – | – | – | – | – | – | –
COc1ccc(/C=C/C(=O)c2cccc(O)c2)cc1OC | 5.8 | – | – | – | – | – | – | – | – | – | –
Oc1cccc(C2=Nc3ccccc3SC(c3ccccc3)C2)c1 (centres undefined) | 5.41 | 1420 | 40 | 72.3 | 100 | 97.8 | – | – | – | – | –
COc1ccccc1C1CC(c2cccc(O)c2)=Nc2ccccc2S1 (centres undefined) | 7.06 | 4.65 | – | 81.42 | 98.5 | 87.1 | – | – | – | – | –
COc1ccc(C2CC(c3cccc(O)c3)=Nc3ccccc3S2)cc1 (centres undefined) | 4.69 | – | – | 57.4 | 100 | 78.7 | – | – | – | – | –
Oc1cccc(C2=Nc3ccccc3SC(c3ccc(Br)cc3)C2)c1 (centres undefined) | 61.5 | – | – | 21.2 | 85.1 | 63.8 | – | – | – | – | –
COc1ccc(C2CC(c3cccc(O)c3)=Nc3ccccc3S2)cc1OC (centres undefined) | 8.23 | 19.7 | – | 70.2 | 100 | 82.7 | – | – | – | – | –
Cc1ccc(C2CC(c3cccc(O)c3)=Nc3ccccc3S2)cc1 (centres undefined) | 30.7 | 75.2 | 49.4 | 65.9 | 87.2 | 72.3 | – | – | – | – | –
Oc1cccc(C2=Nc3ccccc3SC(c3cccnc3)C2)c1 (centres undefined) | 926.2 | – | – | 29.7 | 51 | 38.2 | – | – | – | – | –
Oc1cccc(C2=Nc3ccccc3SC(c3ccncc3)C2)c1 (centres undefined) | 6.1 | – | – | 55.1 | 100 | 80 | – | – | – | – | –
Oc1cccc(C2=Nc3ccccc3SC(c3cccs3)C2)c1 (centres undefined) | 4.8 | 3.97 | 5.9 | 87.2 | 100 | 100 | – | – | – | – | –
Oc1cccc(C2=Nc3ccccc3SC(c3ccc(Br)s3)C2)c1 (centres undefined) | 11.2 | – | – | 80.3 | 92.8 | 91.4 | – | – | – | – | –
Oc1cccc(C2=Nc3ccccc3SC(c3ccc(Cl)cc3)C2)c1 (centres undefined) | 9 | 79.6 | 18.8 | 51.93 | 74.4 | 68 | – | – | – | – | –
Oc1cccc(C2=Nc3ccccc3SC(c3ccc(F)cc3)C2)c1 (centres undefined) | 1232 | – | – | 25.5 | 40.4 | 34 | – | – | – | – | –
CN(C)c1ccc(C2CC(c3cccc(O)c3)=Nc3ccccc3S2)cc1 (centres undefined) | 192.5 | 34.4 | – | 38.2 | 100 | 44.6 | 9 | 11 | 10 | 9 | 11
Oc1cccc(C2=Nc3ccccc3SC(c3cccc(O)c3)C2)c1 (centres undefined) | 179.3 | 4.7 | 71.1 | 36.1 | 100 | 48.9 | – | – | – | – | –
Oc1cccc(C2=Nc3ccccc3SC(c3ccccc3Cl)C2)c1 (centres undefined) | 6.94 | – | – | 74.4 | 95.7 | 93.6 | – | – | – | – | –
COc1cccc(C2CC(c3cccc(O)c3)=Nc3ccccc3S2)c1 (centres undefined) | 3.28 | – | – | 67.142 | 100 | 84.2 | – | – | – | – | –
O=[N+]([O-])c1cccc(C2CC(c3cccc(O)c3)=Nc3ccccc3S2)c1 (centres undefined) | 26.2 | – | – | 42.5 | 100 | 57.4 | – | – | 10 | – | –
Oc1cccc(C2=Nc3ccccc3SC(c3cccc(Cl)c3)C2)c1 (centres undefined) | 14.01 | 29.4 | – | 68 | 93.6 | 80.8 | – | – | 11.5 | – | –
Oc1cccc(C2=Nc3ccccc3SC(c3ccccc3F)C2)c1 (centres undefined) | 295.5 | – | 70.6 | 31.9 | 91.4 | 40.4 | – | – | – | – | –
Oc1ccc(C2CC(c3cccc(O)c3)=Nc3ccccc3S2)cc1 (centres undefined) | 237.9 | – | – | 27.6 | 100 | 48.9 | – | – | – | – | –
COc1cc(C2CC(c3cccc(O)c3)=Nc3ccccc3S2)ccc1O (centres undefined) | 247.3 | – | – | 36.1 | 95.7 | 40.4 | 10 | 11 | 10 | 10 | 9.5
CC[C@H]1OC(=O)[C@H](C)[C@@H](O[C@H]2C[C@@](C)(OC)[C@@H](O)[C@H](C)O2)[C@H](C)[C@@H](O[C@@H]2O[C@H](C)C[C@H](N(C)C)[C@H]2O)[C@](C)(O)C[C@@H](C)/C(=N\OCOCCOC)[C@H](C)[C@@H](O)[C@]1(C)O [ROXITHROMYCIN] | – | – | – | – | – | – | 12 | 12 | 15 | 13 | 14
CC[C@]1(O)C[C@H]2CN(CCc3c([nH]c4ccccc34)[C@@](C(=O)OC)(c3cc4c(cc3OC)N(C=O)[C@H]3[C@@](O)(C(=O)OC)[C@H](OC(C)=O)[C@]5(CC)C=CCN6CC[C@]43[C@@H]65)C2)C1 [VINCRISTINE] | 0.003 | – | – | – | – | – | – | – | – | – | –
